Results reported in ChEMBL document CHEMBL1128731, “Furanfurin and thiophenfurin: two novel tiazofurin analogues. Synthesis, structure, antitumor activity, and interactions with inosine monophosphate dehydrogenase” (J Med Chem, 1995).
pIC50: −log10 of the molar value. One block for each molecule: values may come before it.

Experiments:
K562 [1] = test: Compound was tested for its effect on UDP ribonucleotide levels of K562 cell at 50 uM concentration; format: functional, Homo sapiens
Outline: (§1)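 K562 cells (1×10^7) were treated with saline or agent for 2 h at 37 °C, harvested by centrifugation and washed with cold saline. They were extracted with cold 10% trichloroacetic acid, neutralized with 0.5 M tri-n-octylamine in freon, and analyzed by HPLC. Levels are in nmol/g and expressed as % of saline control. Significance was set at p < 0.05.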

K562 [2] = test: Compound was tested for its effect on ATP ribonucleotide levels of K562 cell at 50 uM concentration; format: functional, Homo sapiens; outline: as §1
P388 [3] = test: Inhibitory concentration against P388 murine lymphocytic leukemia cell lines; format: functional, cell-based; conditions: Mus musculus
Outline: (§2)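 Cells in log phase plated with a range of drug concentrations (B16 5×10^3 cells/well; P388, L1210, LLC 10^4 cells/well; HL-60, K562, LoVo 2.5×10^5 cells/well). Growth read by modified MTT after 72 h drug contact at 37 °C. IC50 taken as the concentration reducing optical absorption by 50%, from Chou regression analysis. Maximum concentration tested 200 μM.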

K562 [4] = test: Compound was tested for its effect on CDP ribonucleotide levels of K562 cell at 50 uM concentration; format: functional, Homo sapiens; outline: as §1
K562 [5] = test: Compound was tested for its effect on ATP ribonucleotide levels of K562 cell at 100 uM concentration; format: functional, Homo sapiens; outline: as §1
K562 [6] = test: compound was tested for its effect on IMPDH activity against K562 cells at 50 uM concentration; format: functional, Homo sapiens
Outline: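 K562 cells (1×10^6/mL, log phase) exposed 2 h at 37 °C to 10, 50 or 100 μM drug, or to saline. Cells washed and lysed in Tris-HCl pH 7.4/NaCl/MgCl2/NP-40/aprotinin, and the 13000g supernatant used as enzyme. Enzyme incubated 30 min at 37 °C with 286 μM [2,8-3H]IMP and 1 mM NAD. Tritium release counted; activity in nmol XMP/h/mg protein, as % of saline control.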

K562 [7] = test: Compound was tested for its effect on ADP ribonucleotide levels of K562 cell at 50 uM concentration; format: functional, Homo sapiens; outline: as §1
K562 [8] = test: Compound was tested for its effect on GMP ribonucleotide levels of K562 cell at 50 uM concentration; format: functional, Homo sapiens; outline: as §1
Mus musculus [9] = test: Compound was tested for ratio of survival time of treated to control mice x100 at 400 mg/kg dose; format: functional
Outline: (§3)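 Female BD2F1 mice (8 weeks old, 20–22 g), eight per group, injected ip with 10^5 L1210 leukemia cells on day 0. Starting 24 h later, drug dissolved in 0.9% NaCl given ip once daily for 9 consecutive days. % T/C = survival time of treated/control mice × 100. Body weight change tracked from start to end of treatment.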

K562 [10] = test: Compound was tested for its effect on AMP ribonucleotide levels of K562 cell at 50 uM concentration; format: functional, Homo sapiens; outline: as §1
K562 [11] = test: Compound was tested for its effect on GMP ribonucleotide levels of K562 cell at 100 uM concentration; format: functional, Homo sapiens; outline: as §1
K562 [12] = test: Compound was tested for its effect on UTP ribonucleotide levels of K562 cell at 50 uM concentration; format: functional, Homo sapiens; outline: as §1
[13] = Ratio of IC50 against HL-60; format: functional
Outline: (§4)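 Antiproliferative assay scoring [125I]-5-iodo-2'-deoxyuridine incorporation into DNA after 72 h drug–cell contact. Run on normal human bone marrow from five donors and in three assays on HL-60. Ratio is antilog(mean log IC50 or IC90) on bone marrow over the same on HL-60. Range limits are antilog(mean log IC50 ± 2SD).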

K562 [14] = test: Compound was tested for its effect on IMPDH activity against K562 cells at 50 uM concentration; format: functional, Homo sapiens
Outline: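 Log-phase K562 cells (1×10^6/mL) were exposed to saline or agent for 2 h at 37 °C, washed and lysed (Tris-HCl pH 7.4, NaCl, MgCl2, 0.5% NP-40, aprotinin). The cleared supernatant was incubated 30 min at 37 °C with 286 μM [2,8-3H]IMP and 1 mM NAD. Tritium release was counted by scintillation. Activity is nmol XMP/h/mg protein, also given as % of control.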

K562 [15] = test: Compound was tested for its effect on GDP ribonucleotide levels of K562 cell at 50u; format: functional, Homo sapiens; outline: as §1
K562 [16] = test: Compound was tested for its effect on UMP ribonucleotide levels of K562 cell at 50 uM concentration; format: functional, Homo sapiens; outline: as §1
K562 [17] = test: Compound was tested for its effect on GDP ribonucleotide levels of K562 cell at 100 uM concentration; format: functional, Homo sapiens; outline: as §1
K562 [18] = test: Compound was tested for its effect on NAD ribonucleotide levels of K562 cell at 100 uM concentration; format: functional, Homo sapiens; outline: as §1
K562 [19] = test: Formation of NAD analogue by compound at 50 uM concentration against human myelogenous leukemia K562; format: functional
Outline: (§5)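 K562 cells (1×10^7/10 mL) were labeled with 185 nM [2,8-3H]adenosine for 1 h at 37 °C, then given saline or analogue for 2 h. Cells were pelleted, washed with PBS and extracted in cold 10% trichloroacetic acid. Extracts were neutralized with 0.5 M tri-n-octylamine in freon and run on SAX HPLC with ammonium phosphate buffer. Results are pmol NAD analogue per 10^9 cells.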

K562 [20] = test: Compound was tested for its effect on AMP ribonucleotide levels of K562 cell at 100 uM concentration; format: functional, Homo sapiens; outline: as §1
K562 [21] = test: Compound was tested for its effect on UDP ribonucleotide levels of K562 cell at 100 uM concentration; format: functional, Homo sapiens; outline: as §1
K562 [22] = test: Inhibitory concentration against K562 human myelogenous leukemia cell line; format: functional, cell-based; outline: as §2
K562 [23] = test: Compound was tested for its effect on UMP ribonucleotide levels of K562 cell at 100 uM concentration; format: functional, Homo sapiens; outline: as §1
Mus musculus [24] = test: Average weight change of mice from onset to termination of drug treatment at 400 mg/kg dose; format: functional
Outline: (§6)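 Female BD2F1 mice (8 weeks, 20–22 g), eight per group, injected ip with 10^5 L1210 cells on day 0. From 24 h later, drug in 0.9% NaCl was given ip once daily for 9 days. Body weight change was averaged from onset to termination of treatment. Early deaths from toxicity were recorded.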

[25] = IC90 ratio against bone marrow samples to HL-60; format: functional; outline: as §4
K562 [26] = test: Compound was tested for its effect on NAD ribonucleotide levels of K562 cell at 50 uM concentration; format: functional, Homo sapiens; outline: as §1
[27] = test system: Lewis lung carcinoma cell line; test: Inhibitory concentration against LLC Lewis lung carcinoma; format: functional, cell-based; conditions: Mus musculus; outline: as §2
K562 [28] = test: Compound was tested for its effect on ADP ribonucleotide levels of K562 cell at 100 uM concentration; format: functional, Homo sapiens; outline: as §1
[29] = IC50 ratio against bone marrow samples to HL-60; format: functional; outline: as §4
K562 [30] = test: Compound was tested for its effect on IMP ribonucleotide levels of K562 cell at 50 uM concentration; format: functional, Homo sapiens; outline: as §1
K562 [31] = test: Compound was tested for its effect on GTP ribonucleotide levels of K562 cell at 100 uM concentration; format: functional, Homo sapiens; outline: as §1
Homo sapiens [32] = species on record: Homo sapiens; test: (§7) Inhibitory concentration range against human bone marrow; format: functional; outline: as §4
Homo sapiens [33] = species on record: Homo sapiens; test: as §7; format: functional, organism-based; outline: as §4
LoVo [34] = test: Inhibitory concentration against LoVo human colon adenocarcinoma cell lines; format: functional, cell-based; outline: as §2
L1210 [35] = test: Inhibitory concentration against L1210 murine lymphocytic leukemia; format: functional, cell-based; conditions: Mus musculus; outline: as §2
HL-60 [36] = test: Inhibitory concentration against HL-60 human promyelocytic leukemia; format: functional, cell-based; outline: as §2
K562 [37] = test: Compound was tested for its effect on IMP ribonucleotide levels of K562 cell at 100 uM concentration; format: functional, Homo sapiens; outline: as §1
Mus musculus [38] = test: Average weight change of mice from onset to termination of drug treatment at 25 mg/kg dose; format: functional; outline: as §6
HL-60 [39] = test: (§8) Inhibitory concentration range against human HL-60 cell line; format: functional, cell-based; outline: as §4
K562 [40] = test: Compound was tested for its effect on CTP ribonucleotide levels of K562 cell at 50 uM concentration; format: functional, Homo sapiens; outline: as §1
K562 [41] = test: Compound was tested for its effect on GTP ribonucleotide levels of K562 cell at 50 uM concentration; format: functional, Homo sapiens; outline: as §1
K562 [42] = test: Compound was tested for its effect on UTP ribonucleotide levels of K562 cell at 100 uM concentration; format: functional, Homo sapiens; outline: as §1
Mus musculus [43] = test: Compound was tested for ratio of survival time of treated to control mice x100 at 25 mg/kg dose; format: functional; outline: as §3
K562 [44] = test: Formation of NAD analogue by compound at 100 uM concentration against human myelogenous leukemia K562; format: functional; outline: as §5
K562 [45] = test: Compound was tested for its effect on CDP ribonucleotide levels of K562 cell at 100 uM concentration; format: functional, Homo sapiens; outline: as §1
HL-60 [46] = test: as §8; format: functional; outline: as §4
K562 [47] = test: Compound was tested for its effect on CTP ribonucleotide levels of K562 cell at 100 uM concentration; format: functional, Homo sapiens; outline: as §1
K562 [48] = test: Inhibitory concentration determined against K562 human myelogenous leukemia cell lines; inactive until a maximum tested concentration of 200 uM; format: functional, cell-based; outline: as §2
[49] = test system: Lewis lung carcinoma cell line; test: Inhibitory concentration against LLC Lewis lung carcinoma cell lines; Inactive until a maximum tested concentration of 200 uM; format: functional, cell-based, Mus musculus; outline: as §2
L1210 [50] = test: Inhibitory concentration against L1210 murine lymphocytic leukemia cell lines; inactive until a maximum tested concentration of 200 uM; format: functional, cell-based, Mus musculus; outline: as §2
P388 [51] = test: Inhibitory concentration against P388 murine lymphocytic leukemia cell lines; Inactive until a maximum tested concentration of 200 uM; format: functional, cell-based, Mus musculus; outline: as §2
LoVo [52] = test: Inhibitory concentration against LoVo human colon adenocarcinoma cell lines; Inactive until a maximum tested concentration of 200 uM; format: functional, cell-based; outline: as §2
HL-60 [53] = test: Inhibitory concentration against HL-60 human promyelocytic leukemia cell lines; inactive until a maximum tested concentration of 200 uM; format: functional, cell-based; outline: as §2
B16 = test: Inhibitory concentration against B16 melanoma cell lines; Inactive until a maximum tested concentration of 200 uM; format: functional, cell-based, Mus musculus; outline: as §2

SMILES: NC(=O)c1csc([C@@H]2O[C@H](CO)[C@@H](O)[C@H]2O)n1 [TIAZOFURIN]
- Control (K562 [1]): 120%
- Control (K562 [2]): 101%
- pIC50 (P388 [3]): 5.66
- Control (K562 [4]): 104%
- Control (K562 [5]): 91%
- Control (K562 [6]): 37%
- Control (K562 [7]): 103%
- Control (K562 [8]): 62%
- T/C (Mus musculus [9]): 260%
- Control (K562 [10]): 100%
- Control (K562 [11]): 55%
- Control (K562 [12]): 115%
- Ratio [13]: 1.9
- Activity (K562 [14]): 1.82
- Control (K562 [15]): 82%
- Control (K562 [16]): 113%
- Control (K562 [17]): 63%
- Control (K562 [18]): 84%
- Formation (K562 [19]): 186 pmol/10^9 cells
- Control (K562 [20]): 103%
- Control (K562 [21]): 116%
- pIC50 (K562 [22]): 5.35
- Control (K562 [23]): 96%
- Change (Mus musculus [24]): -13.1%
- Ratio [25]: >6
- Control (K562 [26]): 98%
- pIC50 [27]: 5.82
- Control (K562 [28]): 99%
- Ratio [29]: 7.3
- Control (K562 [30]): 544%
- Control (K562 [31]): 54%
- IC90 (Homo sapiens [32]): >128 µM
- pIC50 (Homo sapiens [33]): 4.98
- pIC50 (LoVo [34]): < 3.89
- pIC50 (L1210 [35]): 5.13
- pIC50 (HL-60 [36]): 5.06
- Control (K562 [37]): 578%
- Change (Mus musculus [38]): -4.3%
- pIC50 (HL-60 [39]): 5.60
- Control (K562 [40]): 92%
- Control (K562 [41]): 64%
- Control (K562 [42]): 90%
- T/C (Mus musculus [43]): 177%
- Formation (K562 [44]): 310 pmol/10^9 cells
- Control (K562 [45]): 85%
- IC90 (HL-60 [46]): 7.6 µM
- Control (K562 [47]): 32%

- IC50 (K562 [48]): Not Active
- IC50 [49]: Not Active
- IC50 (L1210 [50]): Not Active
- IC50 (P388 [51]): Not Active
- IC50 (LoVo [52]): Not Active
- IC50 (HL-60 [53]): Not Active
- IC50 (B16): Not Active
SMILES: NC(=O)c1coc([C@@H]2O[C@H](CO)[C@@H](O)[C@H]2O)c1
- Formation (K562 [19]): 49.4 pmol/10^9 cells
- Formation (K562 [44]): 124 pmol/10^9 cells
